Active and inactive are the calls of the source. The calls are words filed in the database; no cut-off is given here.
Tests used:
[1] = (§1) Growth inhibition of human EKVX cells at 10 uM after 48 hrs by sulforhodamine B assay; format: functional; settings: read-out: GI
Summary of the method: (§2)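 NCI-60 primary screen: cells given a single 10 µM dose under 48 h continuous exposure. Growth/viability estimated by sulforhodamine B protein assay. Reported as percent growth of treated cells (mean graph), expressed as percent growth inhibition.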

[2] = Growth inhibition of human HOP92 cells at 10 uM after 48 hrs by sulforhodamine B assay; format: functional; settings: HOP-92, 48 h, read-out: GI; summary of the method: as §2
[3] = system: SNB-75; test: Growth inhibition of human SNB75 cells at 10 uM after 48 hrs by sulforhodamine B assay; format: functional; settings: for inhibition of growth at 10 µM: SNB-75, 48 h, read-out: GI; summary of the method: as §2
[4] = system: Hs-578T; test: (§3) Growth inhibition of human Hs 578T cells at 10 uM after 48 hrs by sulforhodamine B assay; format: functional; summary of the method: as §2
[5] = (§4) Growth inhibition of human LOXIMVI cells at 10 uM after 48 hrs by sulforhodamine B assay; format: functional; settings: LOX IMVI, read-out: GI; summary of the method: as §2
[6] = Antioxidant activity assessed as DPPH radical scavenging activity at 10^-4 M incubated for 30 mins by spectrophotometry; format: physicochemical; settings: 0.5 h, 100 µM
Summary of the method: (§5)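 Compound at 10^-3 or 10^-4 M mixed with methanolic DPPH (0.1 mL of 1 mM stock; 3 mL total volume), shaken, kept in the dark 30 min at room temperature. Absorbance read at 517 nm. Scavenging (%) = (A_control − A_sample)/A_control × 100, where the control is DPPH in methanol alone. BHT served as reference antioxidant. Triplicate, mean ± SD of three independent experiments.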

[7] = Growth inhibition of human RPMI8226 cells at 10 uM after 48 hrs by sulforhodamine B assay; format: functional; settings: RPMI-8226, 48 h, read-out: GI; summary of the method: as §2
[8] = system: SK-MEL-5; test: Growth inhibition of human SK-MEL-5 cells at 10 uM after 48 hrs by sulforhodamine B assay; format: functional; settings: SK-MEL-5, 48 h, read-out: GI; summary of the method: as §2
[9] = system: K562; test: Growth inhibition of human K562 cells at 10 uM after 48 hrs by sulforhodamine B assay; format: functional; settings: K562, 48 h, read-out: GI; summary of the method: as §2
[10] = Growth inhibition of human PC3 cells at 10 uM after 48 hrs by sulforhodamine B assay; format: functional; settings: PC-3, 48 h, read-out: GI; summary of the method: as §2
[11] = Growth inhibition of human UACC62 cells at 10 uM after 48 hrs by sulforhodamine B assay; format: functional; settings: UACC-62, 48 h, read-out: GI; summary of the method: as §2
[12] = system: T47D; test: Growth inhibition of human T47D cells at 10 uM after 48 hrs by sulforhodamine B assay; format: functional; settings: read-out: GI; summary of the method: as §2
[13] = system: CCRF-CEM; test: Growth inhibition of human CCRF-CEM cells at 10 uM after 48 hrs by sulforhodamine B assay; format: functional; settings: read-out: GI; summary of the method: as §2
[14] = (§6) Growth inhibition of human UO31 cells at 10 uM after 48 hrs by sulforhodamine B assay; format: functional; settings: UO-31, 48 h, read-out: GI; summary of the method: as §2
[15] = system: HL-60(TB); test: Growth inhibition of human HL-60(TB) cells at 10 uM after 48 hrs by sulforhodamine B assay; format: functional; settings: for inhibition of growth at 10 µM: HL-60, 48 h, read-out: GI
Summary of the method: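 NCI-60 one-dose primary screen, HL-60(TB) within the leukemia subpanel. Single 10 µM concentration, 48 h continuous exposure. Growth estimated by sulforhodamine B protein assay. Percent growth of treated cells expressed as percentage growth inhibition (GI%).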

[16] = (§7) Growth inhibition of human HCT116 cells at 10 uM after 48 hrs by sulforhodamine B assay; format: functional; settings: HCT-116, 48 h, read-out: GI; summary of the method: as §2
[17] = system: NCI-H522; test: Growth inhibition of human NCI-H522 cells at 10 uM after 48 hrs by sulforhodamine B assay; format: functional; settings: NCI-H522, 48 h, read-out: GI; summary of the method: as §2
[18] = system: IGROV-1; test: Growth inhibition of human IGROV1 cells at 10 uM after 48 hrs by sulforhodamine B assay; format: functional; settings: IGROV-1, 48 h, read-out: GI; summary of the method: as §2
[19] = Growth inhibition of human HCT15 cells at 10 uM after 48 hrs by sulforhodamine B assay; format: functional; settings: HCT-15, 48 h, read-out: GI; summary of the method: as §2
[20] = (§8) Growth inhibition of human OVCAR4 cells at 10 uM after 48 hrs by sulforhodamine B assay; format: functional; settings: OVCAR-4, 48 h, read-out: GI; summary of the method: as §2
[21] = system: CAKI-1; test: Growth inhibition of human CAKI-1 cells at 10 uM after 48 hrs by sulforhodamine B assay; format: functional; settings: for inhibition of growth at 10 µM: CAKI-1, 48 h, read-out: GI; summary of the method: as §2
[22] = system: ACHN; test: Growth inhibition of human ACHN cells at 10 uM after 48 hrs by sulforhodamine B assay; format: functional; settings: read-out: GI; summary of the method: as §2
[23] = system: MDA-MB-468; test: Growth inhibition of human MDA-MB-468 cells at 10 uM after 48 hrs by sulforhodamine B assay; format: functional; settings: for inhibition of growth at 10 µM: MDA-MB-468, 48 h, read-out: GI; summary of the method: as §2
[24] = Growth inhibition of human MOLT4 cells at 10 uM after 48 hrs by sulforhodamine B assay; format: functional; settings: MOLT-4, 48 h, read-out: GI; summary of the method: as §2
[25] = system: A498; test: Growth inhibition of human A498 cells at 10 uM after 48 hrs by sulforhodamine B assay; format: functional; settings: A498, 48 h, read-out: GI; summary of the method: as §2
[26] = Antioxidant activity assessed as DPPH radical scavenging activity at 10^-3 M incubated for 30 mins by spectrophotometry; format: physicochemical; settings: 0.5 h, 1000 µM; summary of the method: as §5
[27] = system: U-251; test: Growth inhibition of human U251 cells at 10 uM after 48 hrs by sulforhodamine B assay; format: functional; settings: for inhibition of growth at 10 µM: U-251, 48 h, read-out: GI; summary of the method: as §2
[28] = as §3; format: functional; settings: read-out: GI; summary of the method: as §2
[29] = system: EKVX; test: as §1; format: functional; summary of the method: as §2
[30] = system: LOX IMVI; test: as §4; format: functional; summary of the method: as §2
[31] = system: UO-31; test: as §6; format: functional; summary of the method: as §2
[32] = system: HCT-116; test: as §7; format: functional; summary of the method: as §2
[33] = system: OVCAR-4; test: as §8; format: functional; summary of the method: as §2

| Compound | inhibition of growth at 10 µM [1] | inhibition of growth at 10 µM [2] | inhibition of growth at 10 µM [3] | growth inhibition (GI) [4] | inhibition of growth at 10 µM [5] | inhibition (INH) [6] | inhibition of growth at 10 µM [7] | inhibition of growth at 10 µM [8] | inhibition of growth at 10 µM [9] | inhibition of growth at 10 µM [10] | inhibition of growth at 10 µM [11] | inhibition of growth at 10 µM [12] | inhibition of growth at 10 µM [13] | inhibition of growth at 10 µM [14] | inhibition of growth at 10 µM [17] | inhibition of growth at 10 µM [18] | inhibition of growth at 10 µM [19] | inhibition of growth at 10 µM [22] | inhibition of growth at 10 µM [24] | inhibition of growth at 10 µM [25] | other results |
| --- | --- | --- | --- | --- | --- | --- | --- | --- | --- | --- | --- | --- | --- | --- | --- | --- | --- | --- | --- | --- | --- |
| CC1CCCc2c1nc1[nH]c(=S)nc(N)c1c2-c1cccn1C (centres undefined) | 18.9% | 36.4% | 17.5% | inactive | 10.7% | 14% | 51.9% | 18.4% | 29.6% | 19.8% | 23.5% | 40.1% | 26.7% | 34.7% | 29.7% | 34.4% | 13.4% | 15.2% | 32.6% | 41.3% | inhibition of growth at 10 µM [15]: 33.2%; inhibition of growth at 10 µM [16]: 22.6%; inhibition of growth at 10 µM [20]: 13.8%; growth inhibition (GI) [21]: inactive; growth inhibition (GI) [23]: inactive; inhibition (INH) [26]: 26%; inhibition of growth at 10 µM [27]: 21.4% |
| CC1CCCc2c1nc(NC(=S)NC(=O)c1ccccc1)c(C#N)c2-c1cccn1C (centres undefined) | 14.2% | 32% | 31.9% | – | 29.6% | 11% | 36.7% | 12.8% | 33.5% | 28.4% | 24.7% | 40.6% | 27.5% | 51.4% | 22.4% | 38.8% | 20.1% | 31.4% | 31.4% | 22.6% | inhibition of growth at 10 µM [28]: 38.1%; inhibition of growth at 10 µM [15]: 35.9%; inhibition of growth at 10 µM [16]: 19.5%; inhibition of growth at 10 µM [20]: 27.6%; inhibition of growth at 10 µM [21]: 31.9%; inhibition of growth at 10 µM [23]: 32.7%; inhibition (INH) [26]: 23%; inhibition of growth at 10 µM [27]: 15.8% |
| CC1CCCc2c1nc1[nH]c(=S)n(-c3ccccc3)c(=N)c1c2-c1cccn1C (centres undefined) | – | 23.6% | – | inactive | – | – | 47.6% | 16.3% | 12.1% | 12.5% | 18.4% | 19.3% | 15.6% | – | 21.5% | 10.6% | 14.1% | 12.3% | 23.8% | 8.6% | growth inhibition (GI) [29]: inactive; growth inhibition (GI) [3]: inactive; growth inhibition (GI) [30]: inactive; growth inhibition (GI) [31]: inactive; growth inhibition (GI) [15]: inactive; growth inhibition (GI) [32]: inactive; growth inhibition (GI) [33]: inactive; inhibition of growth at 10 µM [21]: 13.8%; inhibition of growth at 10 µM [23]: 11.4%; growth inhibition (GI) [27]: inactive |
